Results: article PMC9732910 (Genes & Development, 2022)
Entries after “also recorded” stand apart in the source; their conditions may differ. *1 amine or outer side, *2 acyl side, *3 side chain or, on linkers, in order; H or OH if unused. Where a SMILES comes first, the peptide text is derived from it. Bridges are numbered along the chain shown (N, C = ends). Primed or numbered codes have the meaning given here. Where no end group is shown, it is not given here. The star is where a group is joined. Lys(Biotin) = O=C(CCCC[C@@H]1SC[C@@H]2NC(=O)N[C@@H]21)NCCCC[C@H](N[*:1])C(=O)[*:2]; PEG3′ = PEG3 spacer coupled to the N-terminus before Fmoc-Lys(Biotin); FITC = O=C1OC2(c3ccc(O)cc3Oc3cc(O)ccc32)c2ccc(NC(=S)*)cc21; mXylylene = c1cc(C[*:1])cc(C[*:2])c1

How the values were obtained:
BRD2, BRD3, and BRD4 = assay: Degradation of BET proteins BRD2, BRD3 and BRD4 in PC3 cells; format: cell-based, human; settings: 5 μM, 4 h
In short: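 PC3 cells in DMEM with 10% FBS were plated in 24-well plates 24 h before dosing. They got fresh medium with 5 μM test compound or reference degraders, or DMSO as reference, for 4 h. Cells were washed in TBS/0.05% Tween 20 and lysed in Tris pH 7.5, NaCl, deoxycholate, glycerol, Triton X-100 and inhibitor buffer. BET proteins were read by Western blot.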

KLHL20 [1] = molecular target: T1, KLHL20 (Homo sapiens, UniProt Q9Y2M5); format: binding; settings: PC3 lysates, immobilized compound
T1 sequence (Q9Y2M5 1-609): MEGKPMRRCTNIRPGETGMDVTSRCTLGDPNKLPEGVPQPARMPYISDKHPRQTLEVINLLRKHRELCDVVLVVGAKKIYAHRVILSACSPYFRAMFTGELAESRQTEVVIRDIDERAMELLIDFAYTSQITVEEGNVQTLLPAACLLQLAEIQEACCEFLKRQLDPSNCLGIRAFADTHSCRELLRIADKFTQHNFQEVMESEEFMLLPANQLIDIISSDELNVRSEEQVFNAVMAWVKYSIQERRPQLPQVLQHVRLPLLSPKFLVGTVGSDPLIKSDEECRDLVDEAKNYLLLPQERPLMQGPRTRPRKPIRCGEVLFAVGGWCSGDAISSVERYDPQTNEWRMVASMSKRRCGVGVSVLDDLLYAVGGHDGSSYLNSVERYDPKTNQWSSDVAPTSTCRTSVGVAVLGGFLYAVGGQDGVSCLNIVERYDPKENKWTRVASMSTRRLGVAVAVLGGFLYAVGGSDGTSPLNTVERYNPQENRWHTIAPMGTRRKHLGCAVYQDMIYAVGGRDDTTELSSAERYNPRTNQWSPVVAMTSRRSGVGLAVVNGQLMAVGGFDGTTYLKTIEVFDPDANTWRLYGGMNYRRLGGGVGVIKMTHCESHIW
In short: (§1)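 Biotinylated test compound (430 nM) was captured on BSA-blocked NeutrAvidin magnetic beads for 1 h at 4°C. Beads were incubated with PC3 lysate diluted 1:7 to 1.6 mg/mL total protein in TBS, 1 mM DTT, 0.1% BSA and protease/phosphatase inhibitors for 1 h at 4°C. After three TBS/DTT/BSA washes, bound proteins were eluted in Laemmli buffer with 5% BME for Western blotting.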

hTERT-BJ1 cells = assay: Cytotoxicity in normal human cell line, CellTiter-Glo 2.0; format: cell-based; settings: hTERT-BJ1, 24h, 72h and 96h
In short: (§2)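 Cells kept in DMEM with 10% FBS and seeded in 96-well plates at 50% confluency 24 h before treatment. Medium was then replaced with fresh medium holding the test compound at varying concentrations, or an equal volume of DMSO as negative control. Viable cell titre was read at the end of treatment by CellTiter-Glo 2.0 luminescence.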

MDA-MB-231 cells = assay: Cell proliferation, CellTiter-Glo 2.0, MDA-MB-231; format: cell-based, human; settings: MDA-MB-231, 24h, 72h and 96h
In short: as §2

PC3 cells = assay: Cell proliferation, CellTiter-Glo 2.0, PC3; format: cell-based, human; settings: PC3, 24, 72, and 96 h
In short: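 PC3 prostate cancer cells in DMEM with 10% FBS were seeded in 96-well plates at 50% confluency 24 h beforehand. They were switched to fresh medium with different concentrations of test compound or reference degraders (DMSO-volume negative control) for 24, 72 and 96 h. Cell titre was measured by CellTiter-Glo 2.0 luminescence; SD, N = 3.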

KLHL20^L592G = molecular target: T2, KLHL20^L592G (Homo sapiens, UniProt Q9Y2M5, L592G); assay: FP binding to KLHL20 Kelch mutant L592G; settings: FITC-labeled BTR2000
T2 sequence (Q9Y2M5 317-603 L592G): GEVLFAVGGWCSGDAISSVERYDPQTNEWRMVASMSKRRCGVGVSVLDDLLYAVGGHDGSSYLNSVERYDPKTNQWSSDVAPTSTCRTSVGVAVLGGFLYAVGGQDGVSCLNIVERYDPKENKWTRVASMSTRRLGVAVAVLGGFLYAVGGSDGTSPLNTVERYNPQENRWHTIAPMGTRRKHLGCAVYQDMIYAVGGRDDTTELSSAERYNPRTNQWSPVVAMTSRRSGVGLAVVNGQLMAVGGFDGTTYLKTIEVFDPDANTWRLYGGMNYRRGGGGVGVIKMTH
In short: (§3)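 His-tagged wild-type or quick-change point-mutant KLHL20 Kelch domain was expressed in E. coli Rosetta (DE3) (0.3 mM IPTG, 18°C overnight). It was Ni-NTA purified and dialysed into TBS pH 7.5 with 1 mM DTT. Protein at 0–15 μM was incubated with 20 nM FITC-labelled peptide for 30 min at 4°C in 1× TBS/1 mM DTT. FP was read at 485/528 nm; LAAAV peptide served as negative control.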

KLHL20^K498A = molecular target: T3, KLHL20^K498A (Homo sapiens, UniProt Q9Y2M5, K498A); assay: FP binding to KLHL20 Kelch mutant K498A; settings: FITC-labeled BTR2000
T3 sequence (Q9Y2M5 317-603 K498A): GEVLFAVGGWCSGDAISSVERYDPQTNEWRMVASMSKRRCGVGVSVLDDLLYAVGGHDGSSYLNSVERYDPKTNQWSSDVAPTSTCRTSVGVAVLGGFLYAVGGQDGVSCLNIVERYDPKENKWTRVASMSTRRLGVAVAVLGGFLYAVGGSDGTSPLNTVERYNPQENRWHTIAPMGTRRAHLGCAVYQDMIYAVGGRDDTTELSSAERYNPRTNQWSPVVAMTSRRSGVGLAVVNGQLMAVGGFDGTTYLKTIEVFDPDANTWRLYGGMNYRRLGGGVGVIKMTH
In short: as §3

KLHL12 = molecular target: T4, KLHL12 (Homo sapiens, UniProt Q53G59); format: binding; settings: PC3 lysates, immobilized compound
T4 sequence (Q53G59 1-568): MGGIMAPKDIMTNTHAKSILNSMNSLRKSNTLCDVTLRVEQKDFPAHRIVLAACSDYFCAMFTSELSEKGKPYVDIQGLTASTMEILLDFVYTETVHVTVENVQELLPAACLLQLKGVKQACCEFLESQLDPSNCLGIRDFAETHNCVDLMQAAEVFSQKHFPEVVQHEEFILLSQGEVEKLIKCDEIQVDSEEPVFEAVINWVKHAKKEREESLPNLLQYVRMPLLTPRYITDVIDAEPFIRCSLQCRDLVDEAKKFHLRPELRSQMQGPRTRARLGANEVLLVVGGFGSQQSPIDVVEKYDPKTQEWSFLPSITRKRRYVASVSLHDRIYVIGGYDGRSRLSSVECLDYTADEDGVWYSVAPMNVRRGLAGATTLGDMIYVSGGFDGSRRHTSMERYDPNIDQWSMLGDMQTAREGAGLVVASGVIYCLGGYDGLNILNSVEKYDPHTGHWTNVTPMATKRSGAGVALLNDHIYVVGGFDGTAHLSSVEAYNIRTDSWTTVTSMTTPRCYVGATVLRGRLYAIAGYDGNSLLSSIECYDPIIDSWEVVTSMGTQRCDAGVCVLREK
In short: as §1

KLHL20 [2] = molecular target: T1, KLHL20; assay: MS-based proteomics of pull-down eluates from PC3 lysates; format: binding; settings: N = 3, control called PGL control in Table S1
In short: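 NeutrAvidin Dynabeads were blocked with 0.1% BSA for 2 h at 4°C and loaded with 430 nM biotinylated compound for 1 h at 4°C. PC3 lysate (1:7 diluted, 1.6 mg/mL total protein, TBS/1 mM DTT/0.1% BSA/inhibitors) was bound for 1 h at 4°C. Beads were washed three times, eluted in Laemmli/5% BME and in-gel trypsin-digested. Eluates were analysed by LC-MS/MS with label-free quantification.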

KLHL20^H499G = molecular target: T5, KLHL20^H499G (Homo sapiens, UniProt Q9Y2M5, H499G); assay: FP binding to KLHL20 Kelch mutant H499G; settings: FITC-labeled BTR2000
T5 sequence (Q9Y2M5 317-603 H499G): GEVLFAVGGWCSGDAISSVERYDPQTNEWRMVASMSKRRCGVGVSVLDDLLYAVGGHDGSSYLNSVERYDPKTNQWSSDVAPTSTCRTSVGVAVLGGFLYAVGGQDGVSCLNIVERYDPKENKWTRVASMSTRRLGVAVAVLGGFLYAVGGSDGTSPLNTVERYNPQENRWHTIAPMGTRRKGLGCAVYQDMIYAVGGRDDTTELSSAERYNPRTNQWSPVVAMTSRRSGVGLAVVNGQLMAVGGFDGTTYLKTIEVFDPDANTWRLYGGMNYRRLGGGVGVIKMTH

KLHL20 Kelch domain = molecular target: T6, KLHL20 Kelch domain (human, UniProt Q9Y2M5 317-603); assay: fluorescence polarisation
T6 sequence (looked up): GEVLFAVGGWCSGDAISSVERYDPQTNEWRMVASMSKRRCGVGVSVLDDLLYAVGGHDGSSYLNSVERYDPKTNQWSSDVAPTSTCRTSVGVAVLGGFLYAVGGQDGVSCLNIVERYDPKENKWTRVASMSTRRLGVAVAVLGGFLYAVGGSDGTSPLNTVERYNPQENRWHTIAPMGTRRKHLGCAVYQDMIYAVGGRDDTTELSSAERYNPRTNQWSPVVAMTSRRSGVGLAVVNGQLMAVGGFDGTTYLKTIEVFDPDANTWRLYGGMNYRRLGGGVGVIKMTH

| enrichment / binding of KLHL20 in pull-down (KLHL20 [1]) | Kd (KLHL20 Kelch domain) [nM] | Molecule | BET protein degradation (BRD2, BRD3, and BRD4) | further results |
| --- | --- | --- | --- | --- |
|  |  | COc1cc(C(=O)NCCOCCOCCOCCNC(=O)C[C@@H]2N=C(c3ccc(Cl)cc3)c3c(sc(C)c3C)-n3c(C)nnc32)ccc1NC(=O)[C@@H]1N[C@@H](CC(C)(C)C)[C@](C#N)(c2ccc(Cl)cc2F)[C@H]1c1cccc(Cl)c1F [A1874] | not effective; also recorded: ineffective |  |
| no binding to KLHL20 |  | cyclized CPGLC: BTR2000 with the aspartic acid mutated; KLHL20-binding deficient cyclized peptide ({Lys(Biotin)-PEG3′}-CPGLC-NH2; linker 1-5 via mXylylene) |  |  |
| no binding to KLHL20 |  | CPGAC: cyclized double-mutant of BTR2000 used as pull-down control ({Lys(Biotin)-PEG3′}-CPGAC-NH2; linker 1-5 via mXylylene) |  |  |
|  |  | Cc1sc2c(c1C)C(c1ccc(Cl)cc1)=N[C@@H](CC(=O)NCCCCNC(=O)COc1cccc3c1C(=O)N(C1CCC(=O)NC1=O)C3=O)c1nnc(C)n1-2 (stereo partly shown) [dBET1] | showed efficacy | normal cell cytotoxicity (hTERT-BJ1 cells): some degree of cytotoxicity |
| no binding to KLHL20 |  | cyclized CPDAC: BTR2000 with the leucine mutated; KLHL20-binding deficient cyclized peptide (CPDAC-NH2; linker 1-5 via mXylylene) |  |  |
|  |  | Cc1ncsc1-c1ccc(CNC(=O)[C@@H]2C[C@@H](O)CN2C(=O)[C@@H](NC(=O)COCCOCCOCCNC(=O)C[C@@H]2N=C(c3ccc(Cl)cc3)c3c(sc(C)c3C)-n3c(C)nnc32)C(C)(C)C)cc1 [MZ1] | showed efficacy | normal cell cytotoxicity (hTERT-BJ1 cells): some degree of cytotoxicity; cell growth inhibition (MDA-MB-231 cells): higher efficiency than BTR2004; cell growth inhibition (PC3 cells): higher efficiency than BTR2004 |
|  | > 5000 | {FITC}-LPDLV-NH2 [FITC-labeled linear LPDLV peptide] |  |  |
|  | ~600 | {FITC}-CPDLVC-NH2 (linker 1-6 via mXylylene) [FITC-labeled macrocycle CPDLVC] |  |  |
|  | ~600 | {FITC}-CPDLC-NH2 (linker 1-5 via mXylylene) [FITC-labeled BTR2000 (macrocycle CPDLC)] |  |  |

| Molecule | enrichment / binding of KLHL20 in pull-down (KLHL20 [1]) | Kd (KLHL20 Kelch domain) [nM] | BET protein degradation (BRD2, BRD3, and BRD4) | further results |
| --- | --- | --- | --- | --- |
| CC(C)C[C@@H]1NC(=O)[C@H](CC(=O)O)NC(=O)[C@@H]2CCCN2C(=O)[C@@H](NC(=S)Nc2ccc3c(c2)C(=O)OC32c3ccc(O)cc3Oc3cc(O)ccc32)CSCc2cccc(c2)CSC[C@@H](C(N)=O)NC1=O [BTR2000] ({FITC}-CPDLC-NH2; linker 1-5 via mXylylene) | successfully enriched KLHL20 |  |  | binding to KLHL20^L592G relative to wild type (KLHL20^L592G): more prominent loss in binding; binding to KLHL20^K498A relative to wild type (KLHL20^K498A): important for BTR2000 binding; enrichment of KLHL12 in pull-down (KLHL12): not KLHL12; log2 fold change BTR2000/CPGAC of KLHL20 (KLHL20 [2]): 11; binding to KLHL20 H499 mutant relative to wild type (KLHL20^H499G): more prominent loss in binding |
